Compound activity (PubChem BioAssay)
NF-kB expr up: NF-kB expression increase, human neuronal cells; NF-kB reporter expression; hits give high values; fold change at 12.5 µM; actives 1.6% (n = 190,000); in the data active means fold change above about 3.3
STAT3 act: increases IL-6 driven STAT3 reporter signal; activation (% of control), % at 5.6 µM; actives 0.91% (n = 190,000); U3A cells, IL-6 STAT3-luciferase reporter, luminescence; 100% = signal with IL-6 EC80 alone;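 active means activation above the screen-wide mean of compound activation plus 3 SD, cut at about 130% in these data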;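 further: 0% = background luminescence of wells with medium and substrate only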
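Material: STAT1-lacking human U3A cells, STAT3 luciferase reporter | Benchmarks: IL-6-only wells as 100% reference | Probe or stimulus: IL-6 (33 ng/mL) | Timing: Compound 1 h, then IL-6 6 h at 37 °C | Detection: Luminescence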
STAT3 blocker: inhibitors of IL-6 induced STAT3 signaling. U3A cells, IL-6 STAT3-luciferase reporter, luminescence; host cell line lacks STAT1. inhibition, % at 5.5 µM. actives 0.89% (n = 190,000). AID 862;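 active means inhibition above the mean inhibition across all screened compounds plus 3 SD, cut at about 44% in these data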;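 further: 0% = DMSO only wells and 100% = 100 µM nifuroxazide control wells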
STAT1 blocker: reduces IFN-gamma driven STAT1 reporter signal | NIH 3T3 STAT1-luciferase reporter, luminescence | inhibition, % at 5.5 µM | actives 0.35% (n = 200,000) | AID 920;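 active means inhibition above a set limit, the mean inhibition across all tested compounds plus 3 SD, cut at about 34% in these data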;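 further: 0% = IFN-gamma with DMSO and 100% = IFN-gamma with 300 µM nifuroxazide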
STAT1 act: STAT1 signaling activation | activation (% of control), % at 5.5 µM | actives 2.6% (n = 200,000) | NIH 3T3 STAT1-luciferase reporter, IFN-gamma, luminescence; 100% = IFN-gamma alone, no compound | AID 932;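 active means activation above the screen-wide mean activation plus 3 SD, cut at about 130% in these data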;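 further: raw ratio to IFN-gamma control signal so 100% means no change and 0% no light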
APP 5'UTR act: APP 5'UTR luciferase reporter activation; AID 1276; actives 1% (n = 190,000); SH-SY5Y APP 5'UTR luciferase reporter, luminescence; zero percent = DMSO vehicle wells; activation, % at 2 µM;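 active means activation above a set limit, based on mean plus 3 SD of controls, cut at about 140% in these data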
* marks the source's active call; other numbers are inactive results; . = no result given. An excerpt weighted towards active compounds, which were near 5.1% of everything screened.

SMILES	NF-kB expr up	STAT3 act	STAT3 blocker	STAT1 blocker	STAT1 act	APP 5'UTR act
CC(=O)c1ccc(NC(=S)N2CCCC(CO)C2)cc1 (stereo not drawn)	2.4	91	15	-15	114	25
COc1ccc(/C=C/C(=O)NC2=NCCS2)cc1OC	1.4	102	0	-35	132*	14
O=C(CSc1ncc(-c2ccc(F)cc2)n1Cc1ccco1)Nc1ccc2c(c1)OCO2	1.6	97	6	-41	138*	62
Cc1ccccc1-c1noc(-c2ccccc2F)n1	6.8*	105	1	-42	139*	111
COc1ccccc1-n1c(=O)c2c3c(sc2n2c(SC)nnc12)CCC3	.	94	9	12	89	-12
CC(=O)c1ccc(NC(=O)c2cn(-c3ccccc3)nc2-c2ccncc2)cc1	1	91	16	19	83	.
c1ccc(Nc2nc(-c3ccncc3)cs2)cc1	2.1	109	-6	-61	145*	40
Cc1ccc(NC(=O)c2cccs2)cc1	2.9	101	1	-34	131*	75
O=C(Oc1ccccc1/C=C\C(=O)c1cc2ccccc2o1)c1ccccc1	5.7*	107	-4	16	86	163*
Cc1cccc(C)c1NC(=O)C1(NC(=O)c2cnccn2)CCCCC1	1.1	.	.	.	.	4
Nc1ccc2c(c1)COc1ccccc1O2	1.6	96	9	-11	111	23
Cc1nn(C(=O)c2ccco2)c(C)c1Br	1.2	97	4	3	97	3
O=C(CSc1nnc(Cc2ccccc2)o1)N1CCCC1	1.5	99	1	-2	102	-6
CCN1/C(=C\C(=S)Nc2ccccc2)Sc2ccccc21	2.2	105	-4	-50	144*	63
Cc1ccc(-c2nc(-c3ccccn3)no2)cc1	0.3	10	107*	90*	17	-39
O=C(CSC1=NCCN1)Nc1cccc(C(F)(F)F)c1	1.2	106	-8	-44	142*	-2
CN(C)c1ccc(CNCCC2(O)CCOC(C)(C)C2)cc1 (stereo not drawn)	1.1	87	21	-6	106	-9
COc1ccc(-c2csc(Nc3ccc(S(N)(=O)=O)cc3)n2)cc1	0.84	75	30	-5	104	.
O=C1c2ccccc2C(=O)N1CCN1CCc2ccccc21	1.2	101	2	-35	132*	23
O=C(/C=C/Nc1ccccc1)c1ccc(Oc2ncccn2)cc1	3.5*	68	43	-66	156*	22
CC1CC1C(=O)Nc1nc(-c2ccc(Cl)s2)cs1 (stereo not drawn)	1.1	83	24	10	90	15
O=[N+]([O-])c1cccc(-c2nc3ccc([N+](=O)[O-])cc3[nH]2)c1	1.6	82	26	-22	123	22
COc1ccc(/C=N/NC(=O)c2ccoc2C)cc1OC	1.6	95	4	-36	132*	26
COc1cc(/C=N/Nc2ccccn2)ccc1OCC(C)C	1.5	109	-1	-55	148*	91
Cc1nc(C)c(/C(O)=C/c2nc3ccccc3oc2=O)s1	4.8*	98	6	16	86	1
SMILES	NF-kB expr up	STAT3 act	STAT3 blocker	STAT1 blocker	STAT1 act	APP 5'UTR act
Clc1nnc(NN=C2CCCC2)c2ccccc12	1.1	126	-25	-8	108	25
O=C1c2ccccc2C(=O)N1CCc1c[nH]c2ccc(O)cc12	1.9	77	30	-37	132*	14
Cc1csc(=Nc2ccccc2)n1C	1.6	102	0	-4	104	2
O=S(=O)(Cc1nc2ccccc2s1)c1ccccc1	2.2	115	-12	-42	138*	73
O=C(CSc1cccc[n+]1[O-])CSc1cccc[n+]1[O-]	4.9*	95	10	5	93	-1
CCS(=O)(=O)c1nc2ccccc2n1Cc1ccccc1Cl	1.4	109	-6	-2	102	-7
Nc1nnc(CC(=O)N/N=C/c2cccc(OCCOc3ccccc3)c2)s1	1.5	111	-8	-31	129*	90
Cc1c(C(=O)Nc2cnccn2)oc2ccccc12	4.7*	124	-24	-23	121	28
CCOc1ccc(C(=O)N/N=C/c2ccc(SC)cc2)cc1	1.1	99	-2	-9	108	8
